Test results: ChEMBL document CHEMBL1147366, “Cytotoxic and antimalarial alkaloids from the tubers of Stephania pierrei” (J Nat Prod, 1993)
≈ marks a conversion by molar mass, not a printed value.

What was measured:
Plasmodium falciparum [1] = experiment: Antimalarial activity after 24 hrs against chloroquine-sensitive Plasmodium falciparum D6 infected type A+ human erythrocytes by [3H]hypoxanthine uptake; format: functional; conditions: read-out: ED50 (the source's name)
Plasmodium falciparum [2] = experiment: Antimalarial activity after 24 hrs against chloroquine-resistant Plasmodium falciparum W2 infected type A+ human erythrocytes by [3H]hypoxanthine uptake; format: functional; conditions: read-out: ED50 (the source's name)
[3] = Selectivity index, ED50 for human KB cells to ED50 for chloroquine-resistant Plasmodium falciparum W2; format: toxicity, cell-based; conditions: read-out: Ratio ED50
Procedure, shortened: (§1)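 Selectivity index is the ED50 in KB cells divided by the ED50 against the P. falciparum strain (D-6, chloroquine-sensitive; W-2, chloroquine-resistant). Parasite ED50s are expressed in ng/ml and KB ED50s in µg/ml.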

[4] = Selectivity index, ED50 for human KB cells to ED50 for chloroquine-sensitive Plasmodium falciparum D6; format: toxicity, cell-based; conditions: read-out: Ratio ED50; procedure, shortened: as §1
LNCaP = experiment: Cytotoxicity against human LNCAP cells after 3 days by SRB assay; format: functional; conditions: 72 h, read-out: ED50 (the source's name)
A-431 = experiment: Cytotoxicity against human A431 cells after 3 days by SRB assay; format: functional; conditions: A-431, 72 h, read-out: ED50 (the source's name)
ZR-75-1 = experiment: Cytotoxicity against human ZR-75-1 cells after 3 days by SRB assay; format: functional; conditions: ZR-75-1, 72 h, read-out: ED50 (the source's name)
[5] = Cytotoxicity against human LUC1 cells after 3 days by SRB assay; format: functional; conditions: LUC1, 72 h, read-out: ED50 (the source's name)
[6] = Cytotoxicity against human KB cells after 3 days by SRB assay; format: cell-based; conditions: read-out: ED50
[7] = Cytotoxicity against human BCA1 cells after 3 days by SRB assay; format: functional; conditions: BCA1, 72 h, read-out: ED50 (the source's name)
SK-MEL-2 = experiment: Cytotoxicity against human SK-MEL-2 cells after 3 days by SRB assay; format: functional; conditions: SK-MEL-2, 72 h, read-out: ED50 (the source's name)
[8] = Cytotoxicity against human Col1 cells after 3 days by SRB assay; format: functional; conditions: Col1, 72 h, read-out: ED50 (the source's name)
HT-1080 = experiment: Cytotoxicity against human HT1080 cells after 3 days by SRB assay; format: functional; conditions: HT-1080, 72 h, read-out: ED50 (the source's name)
[9] = Cytotoxicity against human U373 cells after 3 days by SRB assay; format: functional, U-373MG ATCC; conditions: U373 MG, 72 h, read-out: ED50 (the source's name)
[10] = Cytotoxicity against vinblastine-resistant human KBV1 cells after 3 days by SRB assay; format: functional; conditions: KB-V1, 72 h, read-out: ED50 (the source's name)
P388 = experiment: Cytotoxicity against mouse P388 cells after 3 days by SRB assay; format: functional; conditions: P388, 72 h, read-out: ED50 (the source's name)

| SMILES | EC50 (Plasmodium falciparum [1]) [µg/mL] | EC50 (Plasmodium falciparum [2]) [µg/mL] | selectivity ratio [3] | selectivity ratio [4] | EC50 (LNCaP) [µg/mL] | EC50 (A-431) [µg/mL] | EC50 (ZR-75-1) [µg/mL] | EC50 [5] [µg/mL] | CC50 at 72 h [6] [µg/mL] | EC50 [7] [µg/mL] | EC50 (SK-MEL-2) [µg/mL] | EC50 [8] [µg/mL] | EC50 (HT-1080) [µg/mL] | EC50 [9] [µg/mL] | EC50 [10] [µg/mL] | EC50 (P388) [µg/mL] |
| --- | --- | --- | --- | --- | --- | --- | --- | --- | --- | --- | --- | --- | --- | --- | --- | --- |
| COc1cc2c(cc1OC)[C@@H]1Cc3ccc(O)c(OC)c3CN1CC2 | 2.84 (≈ 8.32 µM) | 0.84 (≈ 2.46 µM) | > 24 | > 7 |  |  |  |  |  |  |  |  |  |  |  |  |
| COc1c(O)cc2c3c1-c1ccccc1C[C@H]3NCC2 [(-)-ASIMILOBINE] | 0.95 (≈ 3.55 µM) | 0.47 (≈ 1.76 µM) | > 42 | > 21 | > 20 | > 20 | > 20 | > 20 | > 20 | > 20 | > 20 | > 20 | > 20 | > 20 | > 20 | > 20 |
| c1ccc2c(c1)C[C@H]1NCCc3cc4c(c-2c31)OCO4 [ANONAINE] | 1.29 (≈ 4.86 µM) | 1.9 (≈ 7.16 µM) | 3 | 5 | 2.9 (≈ 10.9 µM) | 4.2 (≈ 15.8 µM) | 2.7 (≈ 10.2 µM) | 1.8 (≈ 6.78 µM) | 2.6 (≈ 9.8 µM) | 3.3 (≈ 12.4 µM) | 15.8 (≈ 59.6 µM) | 4 (≈ 15.1 µM) | 2.4 (≈ 9.05 µM) | 1.5 (≈ 5.65 µM) | 1.8 (≈ 6.78 µM) | > 5 |
| COc1cc2c(c(O)c1OC)CCN1Cc3c(ccc(OC)c3OC)C[C@@H]21 | 1.61 (≈ 4.33 µM) | 0.55 (≈ 1.48 µM) | > 36 | > 12 |  |  |  |  |  |  |  |  |  |  |  |  |
| COc1ccc2c(c1)C[C@H]1NCCc3cc4c(c-2c31)OCO4 | 0.44 (≈ 1.49 µM) | 2.27 (≈ 7.69 µM) | > 9 | 45 | 2.4 (≈ 8.13 µM) | 4.6 (≈ 15.6 µM) | 2.4 (≈ 8.13 µM) | 2.3 (≈ 7.79 µM) | 2 (≈ 6.77 µM) | 3.4 (≈ 11.5 µM) | 12.6 (≈ 42.7 µM) | 4.1 (≈ 13.9 µM) | 2.2 (≈ 7.45 µM) | 1.9 (≈ 6.43 µM) | 0.9 (≈ 3.05 µM) | 2.2 (≈ 7.45 µM) |
| COC1=C(OC)[C@]23CCc4cc5c(cc4[C@]2(CCN3C)CC1=O)OCO5 | > 10 | > 10 |  |  |  |  |  |  |  |  |  |  |  |  |  |  |
| COc1cc2c(cc1OC)[C@@H]1Cc3ccc(OC)c(OC)c3CN1CC2 [TETRAHYDROPALMATINE] | > 10 | 5.02 (≈ 14.1 µM) |  |  |  |  |  |  |  |  |  |  |  |  |  |  |
| COc1ccc(C[C@H]2c3cc(O)c(OC)cc3CCN2C)cc1O [(S)-RETICULINE] | 4.05 (≈ 12.3 µM) | 4.47 (≈ 13.6 µM) |  |  |  |  |  |  |  |  |  |  |  |  |  |  |
| COc1cc2c(cc1O)C[C@H]1c3c(cc4c(c3-2)OCO4)CCN1C [CASSYTHICINE] | 2.29 (≈ 7.04 µM) | 2.26 (≈ 6.95 µM) | 3 | 2 | 6.1 (≈ 18.7 µM) | 10.5 (≈ 32.3 µM) | 9.8 (≈ 30.1 µM) | 6.6 (≈ 20.3 µM) | 3 (≈ 9.22 µM) | 6.8 (≈ 20.9 µM) | 8.9 (≈ 27.4 µM) | 7.3 (≈ 22.4 µM) | 7.6 (≈ 23.4 µM) | 4.8 (≈ 14.8 µM) | 1.2 (≈ 3.69 µM) | > 5 |
| COc1c(O[C@@H]2O[C@H](CO)[C@@H](O)[C@H](O)[C@H]2O)cc2c3c1-c1ccccc1C[C@H]3NCC2 | > 10 | > 10 |  |  | > 20 | > 20 | > 20 | > 20 | > 20 | > 20 | > 20 | > 20 | > 20 | > 20 | > 20 | > 20 |
| COc1ccc2c(c1O)-c1c(O)c(OC)cc3c1[C@H](C2)[N+](C)(C)CC3 [MAGNOFLORINE] | > 10 | > 10 |  |  |  |  |  |  |  |  |  |  |  |  |  |  |
| OC(c1cc(C(F)(F)F)nc2c(C(F)(F)F)cccc12)C1CCCCN1 (configuration not stated) [MEFLOQUINE] | 0.0073 (≈ 0.0193 µM) | 0.0016 (≈ 0.00423 µM) |  |  |  |  |  |  |  |  |  |  |  |  |  |  |
| C=C[C@H]1CN2CC[C@H]1C[C@H]2[C@H](O)c1ccnc2ccc(OC)cc12 [QUININE] | 0.0094 (≈ 0.029 µM) | 0.0245 (≈ 0.0755 µM) | > 820 | > 2130 |  |  |  |  |  |  |  |  |  |  |  |  |
| C[C@@H]1CC[C@H]2[C@@H](C)C(=O)O[C@@H]3O[C@@]4(C)CC[C@@H]1[C@]32OO4 [ARTEMISININ] | 0.0006 (≈ 0.00213 µM) | 0.0005 (≈ 0.00177 µM) | 40000 | > 33300 |  |  |  |  |  |  |  |  |  |  |  |  |
| COC1=C[C@@]23CCN(C)[C@@H](Cc4ccc(OC)c(O)c42)C3=CC1=O | > 10 | > 10 |  |  |  |  |  |  |  |  |  |  |  |  |  |  |
| COc1cc2c(cc1OC)-c1c3c(cc4c1[C@@H](C2)NCC4)OCO3 | 0.47 (≈ 1.44 µM) | 1.03 (≈ 3.17 µM) |  | 2 | 1.5 (≈ 4.61 µM) | 0.8 (≈ 2.46 µM) | 1.7 (≈ 5.22 µM) | 13.2 (≈ 40.6 µM) | 0.8 (≈ 2.46 µM) | 2 (≈ 6.15 µM) | 3.3 (≈ 10.1 µM) | 1.7 (≈ 5.22 µM) | 1.7 (≈ 5.22 µM) | 0.6 (≈ 1.84 µM) | 0.7 (≈ 2.15 µM) | 0.6 (≈ 1.84 µM) |
| CCN(CC)CCCC(C)Nc1ccnc2cc(Cl)ccc12 (configuration not stated) [CHLOROQUINE] | 0.0013 (≈ 0.00406 µM) | 0.0112 (≈ 0.035 µM) |  |  |  |  |  |  |  |  |  |  |  |  |  |  |
| COc1cc2c(cc1OC)[C@@H]1Cc3ccc(OC)c(OC)c3C[N+]1(C)CC2.[Cl-] (some centres not stated) | > 10 | > 10 |  |  |  |  |  |  |  |  |  |  |  |  |  |  |
| COc1cc2c(c(O)c1OC)[C@@H]1Cc3ccc(OC)c(OC)c3CN1CC2 | 4.34 (≈ 11.7 µM) | 1.91 (≈ 5.14 µM) | > 10 | > 5 |  |  |  |  |  |  |  |  |  |  |  |  |
| COc1cc2c(cc1OC)CN1CCc3cc(OC)c(OC)cc3[C@@H]1C2 [XYLOPININE] | > 10 | > 10 |  |  |  |  |  |  |  |  |  |  |  |  |  |  |
| COc1cc2c(cc1OC)CN1CCc3cc(OC)c(OC)c(O)c3[C@@H]1C2 | 2.23 (≈ 6 µM) | 1.94 (≈ 5.22 µM) | > 10 | > 9 |  |  |  |  |  |  |  |  |  |  |  |  |
| COc1ccc2c(c1O)C(Cc1ccc(O)cc1)[N+](C)(C)CC2.[Cl-] (racemic) | > 10 | > 10 |  |  |  |  |  |  |  |  |  |  |  |  |  |  |
